Measurements as given in ChEMBL document CHEMBL1155452, “Oncocin (VDKPPYLPRPRPPRRIYNR-NH2): a novel antibacterial peptide optimized against gram-negative human pathogens” (J Med Chem, 2010).
Converted amounts (≈) assume the structure as drawn. Blank lines part the entries; values can stand above or below the molecule they belong to. Where a SMILES comes first, the peptide text is derived from it. [ ]: non-standard residue; d: D form. Orn = NCCC[C@H](N)C(=O)O

Experiments:
Escherichia coli [1] = test: Antimicrobial activity against Escherichia coli 455/7 after 20 hrs by broth microdilution method; format: functional; details: 455/7, 20 h
Procedure, shortened: (§1)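 Pathogens grown overnight on Columbia agar. Colonies suspended in 0.9% saline to OD 0.1, diluted 1:300 in 1% TSB, final (1-2) × 10^5 cfu/well. Peptides 2-fold serially diluted in 1% TSB from 128 to typically 0.5 μg/mL. Incubation at 37 °C; A595 read after 20 ± 2 h. MIC is the lowest concentration with absorbance not above medium only. Triplicate.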

Klebsiella pneumoniae [2] = test: Antimicrobial activity against Klebsiella pneumoniae 63 after 20 hrs by broth microdilution method; format: functional; details: Klebsiella pneumoniae, 63, 20 h
Procedure, shortened: (§2)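 Pathogenic strains grown overnight on Columbia agar, colonies suspended in 0.9% saline to OD 0.1, diluted 1:300 in 1% TSB; final (1-2) × 10^5 cfu/well. Peptides 2-fold serially diluted in 1% TSB from 128 μg/mL, typically to 0.5 μg/mL. Incubated 37 °C, absorbance at 595 nm after 20 ± 2 h, in triplicate; MIC = lowest concentration with absorbance not exceeding medium only.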

Escherichia coli [3] = test: Antimicrobial activity against Escherichia coli 70430001 after 20 hrs by broth microdilution method; format: functional; details: Escherichia coli, 70430001, 20 h; procedure, shortened: as §1
Escherichia coli [4] = test: Antimicrobial activity against Escherichia coli 205024 after 20 hrs by broth microdilution method; format: functional; details: Escherichia coli, 205024, 20 h; procedure, shortened: as §1
Pseudomonas aeruginosa [5] = test: Antimicrobial activity against Pseudomonas aeruginosa ATCC 27853 after 20 hrs by broth microdilution method; format: functional; details: ATCC 27853, 20 h; procedure, shortened: as §2
Proteus vulgaris [6] = test: Antimicrobial activity against Proteus vulgaris ICB 9095 after 20 hrs by broth microdilution method; format: functional; details: ICB 9095, 20 h; procedure, shortened: as §1
Enterobacter cloacae [7] = test: Antimicrobial activity against Enterobacter cloacae Ha089 after 20 hrs by broth microdilution method; format: functional; details: Ha089, 20 h; procedure, shortened: as §1
Klebsiella pneumoniae [8] = test: Antimicrobial activity against Klebsiella pneumoniae DSM 681 after 20 hrs by broth microdilution method; format: functional; details: DSM 681, 20 h; procedure, shortened: as §1
Stenotrophomonas [9] = test: Antimicrobial activity against Stenotrophomonas ICB 7789 after 20 hrs by broth microdilution method; format: functional; details: ICB 7789, 20 h; procedure, shortened: as §1
Enterobacter cloacae [10] = test: Antimicrobial activity against Enterobacter cloacae Ha185 after 20 hrs by broth microdilution method; format: functional; details: Ha185, 20 h; procedure, shortened: as §2
Acinetobacter baumannii [11] = test: Antimicrobial activity against Acinetobacter baumannii ICB 14073 after 20 hrs by broth microdilution method; format: functional; details: ICB 14073, 20 h; procedure, shortened: as §1
Acinetobacter baumannii [12] = test: Antimicrobial activity against Acinetobacter baumannii ICB 9250 after 20 hrs by broth microdilution method; format: functional; details: ICB 9250, 20 h; procedure, shortened: as §1
Pseudomonas aeruginosa [13] = test: Antimicrobial activity against Pseudomonas aeruginosa DSM 3227 after 20 hrs by broth microdilution method; format: functional; details: DSM 3227, 20 h; procedure, shortened: as §2
Acinetobacter baumannii [14] = test: Antimicrobial activity against Acinetobacter baumannii M17 after 20 hrs by broth microdilution method; format: functional; details: M17, 20 h; procedure, shortened: as §1
Stenotrophomonas [15] = test: Antimicrobial activity against Stenotrophomonas ICB 308054 after 20 hrs by broth microdilution method; format: functional; details: ICB 308054, 20 h; procedure, shortened: as §1
Klebsiella pneumoniae [16] = test: Antimicrobial activity against Klebsiella pneumoniae 57 USA after 20 hrs by broth microdilution method; format: functional; procedure, shortened: as §1
Escherichia coli [17] = test: Antimicrobial activity against Escherichia coli 70502001 after 20 hrs by broth microdilution method; format: functional; details: Escherichia coli, 70502001, 20 h; procedure, shortened: as §1
[18] = Stability in 100% mouse serum assessed as half life at 75 ug/ml by MALDI-TOF-MS analysis; format: ADME, cell-free
Procedure, shortened: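 Peptide at 75 μg/mL final in pooled mouse serum (undiluted or 25% v:v aqueous), 37 °C. Triplicate aliquots taken at 0, 30, 60, 120 and 240 min and precipitated with 3% TCA on ice for 10 min. Supernatant neutralized with NaOH and analysed by RP-HPLC on C18 with TFA-containing gradient. Amounts expressed relative to 0 min; metabolites identified by MALDI-TOF-MS.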

Enterobacter cloacae [19] = test: Antimicrobial activity against Enterobacter cloacae 34654 after 20 hrs by broth microdilution method; format: functional; details: Enterobacter cloacae, 34654, 20 h; procedure, shortened: as §1
Pseudomonas aeruginosa [20] = test: Antimicrobial activity against Pseudomonas aeruginosa 61118003 after 20 hrs by broth microdilution method; format: functional; details: Pseudomonas aeruginosa, 61118003, 20 h; procedure, shortened: as §2
Pseudomonas aeruginosa [21] = test: Antimicrobial activity against Pseudomonas aeruginosa 60811001 after 20 hrs by broth microdilution method; format: functional; details: Pseudomonas aeruginosa, 60811001, 20 h; procedure, shortened: as §2
Escherichia coli [22] = test: Antimicrobial activity against Escherichia coli 70419002 after 20 hrs by broth microdilution method; format: functional; details: Escherichia coli, 70419002, 20 h; procedure, shortened: as §1
Escherichia coli [23] = test: Antibacterial activity against Escherichia coli BL21 AI after 20 hrs by broth microdilution assay; format: functional
Procedure, shortened: (§3)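 Nutrient-broth overnight cultures diluted in 1% TSB; E. coli BL21AI 7.5 × 10^5 cells/well, M. luteus ATCC 10240 2 × 10^6 cells/well. Peptides serially 2-fold diluted in 1% TSB from 128 to typically 0.5 μg/mL. Incubation at 37 °C; A595 read after 20 ± 2 h. MIC is the lowest concentration with absorbance not above medium only. Triplicate.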

Pseudomonas aeruginosa [24] = test: Antimicrobial activity against Pseudomonas aeruginosa 60909001 after 20 hrs by broth microdilution method; format: functional; details: Pseudomonas aeruginosa, 60909001, 20 h; procedure, shortened: as §2
Acinetobacter baumannii [25] = test: Antimicrobial activity against Acinetobacter baumannii ICB 14067 after 20 hrs by broth microdilution method; format: functional; details: ICB 14067, 20 h; procedure, shortened: as §1
Stenotrophomonas [26] = test: Antimicrobial activity against Stenotrophomonas ICB 7569 after 20 hrs by broth microdilution method; format: functional; details: ICB 7569, 20 h; procedure, shortened: as §1
Escherichia coli [27] = test: Antimicrobial activity against Escherichia coli Neumann after 20 hrs by broth microdilution method; format: functional; procedure, shortened: as §1
Klebsiella pneumoniae [28] = test: Antimicrobial activity against Klebsiella pneumoniae ATCC 27799 after 20 hrs by broth microdilution method; format: functional; details: ATCC 27799, 20 h; procedure, shortened: as §2
Acinetobacter baumannii [29] = test: Antimicrobial activity against Acinetobacter baumannii ICB 14072 after 20 hrs by broth microdilution method; format: functional; details: ICB 14072, 20 h; procedure, shortened: as §1
Micrococcus luteus = test: Antibacterial activity against Micrococcus luteus ATCC 10240 after 20 hrs by broth microdilution assay; format: functional; details: ATCC 10240, 20 h; procedure, shortened: as §3
SH-SY5Y = test: Cytotoxicity against human SH-SY5Y cells at 600 ug/ml after 24 hrs by MTT assay; format: cell-based
Procedure, shortened: (§4)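 HeLa (1.5 × 10^4/well, seeded overnight) or SH-SY5Y (2 × 10^4/well, differentiated 5 days with 10 μM trans-retinoic acid) in DMEM/Ham's F-12 with 5% or 15% FBS. Peptide added at 600 μg/mL for 24 h at 37 °C, 5% CO2. MTT 0.5 mg/mL for 4 h, then SDS/HCl for 16 h; A590 read against 650 nm. Normalized to PBS (100%); DMSO 12% as positive control.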

HeLa = test: Cytotoxicity against human HeLa cells at 600 ug/ml after 24 hrs by MTT assay; format: cell-based; procedure, shortened: as §4
Pseudomonas aeruginosa [30] = test: Antimicrobial activity against Pseudomonas aeruginosa Walter after 20 hrs by broth microdilution method; format: functional; procedure, shortened: as §2
Klebsiella pneumoniae [31] = test: Antimicrobial activity against Klebsiella pneumoniae ATCC 12657 after 20 hrs by broth microdilution method; format: functional; details: ATCC 12657, 20 h; procedure, shortened: as §1
Pseudomonas aeruginosa [32] = test: Antimicrobial activity against Pseudomonas aeruginosa PAO1 after 20 hrs by broth microdilution method; format: functional; details: PAO1, 20 h; procedure, shortened: as §2
Pseudomonas aeruginosa [33] = test: Antimicrobial activity against Pseudomonas aeruginosa 70108001 after 20 hrs by broth microdilution method; format: functional; details: Pseudomonas aeruginosa, 70108001, 20 h; procedure, shortened: as §2
Enterobacter cloacae [34] = test: Antimicrobial activity against Enterobacter cloacae Ha89 after 20 hrs by broth microdilution method; format: functional; details: Ha89, 20 h; procedure, shortened: as §1
Escherichia coli [35] = test: Antimicrobial activity against Escherichia coli 70329001 after 20 hrs by broth microdilution method; format: functional; details: Escherichia coli, 70329001, 20 h; procedure, shortened: as §1
Enterobacter cloacae [36] = test: Antimicrobial activity against Enterobacter cloacae Ha088 after 20 hrs by broth microdilution method; format: functional; details: Ha088, 20 h; procedure, shortened: as §1
Escherichia coli [37] = test: Antimicrobial activity against Escherichia coli 8474 after 20 hrs by broth microdilution method; format: functional; details: Escherichia coli, 8474, 20 h; procedure, shortened: as §1
Proteus vulgaris [38] = test: Antimicrobial activity against Proteus vulgaris ICB 9081 after 20 hrs by broth microdilution method; format: functional; details: ICB 9081, 20 h; procedure, shortened: as §1
Klebsiella pneumoniae [39] = test: Antimicrobial activity against Klebsiella pneumoniae 8085 after 20 hrs by broth microdilution method; format: functional; details: Klebsiella pneumoniae, 8085, 20 h; procedure, shortened: as §1

Molecule: CC[C@H](C)[C@H](NC(=O)[C@H](CCCN)NC(=O)[C@H](CCCNC(=N)N)NC(=O)[C@@H]1CCCN1C(=O)[C@@H]1CCCN1C(=O)[C@H](CCCNC(=N)N)NC(=O)[C@@H]1CCCN1C(=O)[C@H](CCCNC(=N)N)NC(=O)[C@@H]1CCCN1C(=O)[C@H](CC(C)C)NC(=O)[C@H](Cc1ccc(O)cc1)NC(=O)[C@@H]1CCCN1C(=O)[C@@H]1CCCN1C(=O)[C@H](CCCCN)NC(=O)[C@H](CC(=O)O)NC(=O)[C@@H](N)C(C)C)C(=O)N[C@@H](Cc1ccc(O)cc1)C(=O)N[C@@H](CC(N)=O)C(=O)N[C@@H](CCCN)C(N)=O (H-VDKPPYLPRPRPPR[Orn]IYN[Orn]-NH2)
- MIC (Escherichia coli [1]): 0.5 mg/L (≈ 0.217 µM)
- MIC (Klebsiella pneumoniae [2]): 2 mg/L (≈ 0.867 µM)
- MIC (Escherichia coli [3]): 0.5 mg/L (≈ 0.217 µM)
- MIC (Escherichia coli [4]): 1 mg/L (≈ 0.434 µM)
- MIC (Pseudomonas aeruginosa [5]): 2 mg/L (≈ 0.867 µM)
- MIC (Proteus vulgaris [6]): 4 mg/L (≈ 1.73 µM)
- MIC (Enterobacter cloacae [7]): 0.25 mg/L (≈ 0.108 µM)
- MIC (Klebsiella pneumoniae [8]): 0.5 mg/L (≈ 0.217 µM)
- MIC (Stenotrophomonas [9]): 32 mg/L (≈ 13.9 µM)
- MIC (Enterobacter cloacae [10]): 0.5 mg/L (≈ 0.217 µM)
- MIC (Acinetobacter baumannii [11]): 1 mg/L (≈ 0.434 µM)
- MIC (Acinetobacter baumannii [12]): 0.5 mg/L (≈ 0.217 µM)
- MIC (Pseudomonas aeruginosa [13]): 4 mg/L (≈ 1.73 µM)
- MIC (Acinetobacter baumannii [14]): 1 mg/L (≈ 0.434 µM)
- MIC (Stenotrophomonas [15]): 32 mg/L (≈ 13.9 µM)
- MIC (Klebsiella pneumoniae [16]): 0.5 mg/L (≈ 0.217 µM)
- MIC (Escherichia coli [17]): 1 mg/L (≈ 0.434 µM)
- half-life at 75 ug/ml [18]: 3 h
- MIC (Enterobacter cloacae [19]): 0.5 mg/L (≈ 0.217 µM)
- MIC (Pseudomonas aeruginosa [20]): 1 mg/L (≈ 0.434 µM)
- MIC (Pseudomonas aeruginosa [21]): 2 mg/L (≈ 0.867 µM)
- MIC (Escherichia coli [22]): 2 mg/L (≈ 0.867 µM)
- MIC (Escherichia coli [23]): 8 mg/L (≈ 3.47 µM)
- MIC (Pseudomonas aeruginosa [24]): 1 mg/L (≈ 0.434 µM)
- MIC (Acinetobacter baumannii [25]): 1 mg/L (≈ 0.434 µM)
- MIC (Stenotrophomonas [26]): 16 mg/L (≈ 6.94 µM)
- MIC (Escherichia coli [27]): 0.5 mg/L (≈ 0.217 µM)
- MIC (Klebsiella pneumoniae [28]): 1 mg/L (≈ 0.434 µM)
- MIC (Acinetobacter baumannii [29]): 1 mg/L (≈ 0.434 µM)
- MIC (Micrococcus luteus): 8 mg/L (≈ 3.47 µM)
- Activity (SH-SY5Y): Non-toxic
- Activity (HeLa): Non-toxic
- MIC (Pseudomonas aeruginosa [30]): 4 mg/L (≈ 1.73 µM)
- MIC (Klebsiella pneumoniae [31]): 0.5 mg/L (≈ 0.217 µM)
- MIC (Pseudomonas aeruginosa [32]): 2 mg/L (≈ 0.867 µM)
- MIC (Pseudomonas aeruginosa [33]): 2 mg/L (≈ 0.867 µM)
- MIC (Enterobacter cloacae [34]): 0.25 mg/L (≈ 0.108 µM)
- MIC (Escherichia coli [35]): 1 mg/L (≈ 0.434 µM)
- MIC (Enterobacter cloacae [36]): 0.25 mg/L (≈ 0.108 µM)
- MIC (Escherichia coli [37]): 0.5 mg/L (≈ 0.217 µM)
- MIC (Proteus vulgaris [38]): 8 mg/L (≈ 3.47 µM)
- MIC (Klebsiella pneumoniae [39]): 0.5 mg/L (≈ 0.217 µM)

- MIC (Escherichia coli [23]): 8 mg/L
- MIC (Micrococcus luteus): 8 mg/L
Molecule: H-VDKPPYLPRPRPPRRIYNNR-NH2
